ChEMBL document CHEMBL3091351, “The 3,7-diazabicyclo[3.3.1]nonane scaffold for subtype selective nicotinic acetylcholine receptor (nAChR) ligands. Part 1: the influence of different hydrogen bond acceptor systems on alkyl and (hetero)aryl substituents” (Bioorg Med Chem, 2013)
Active and inactive are the calls of the source. No cut-off for these calls is given here.

Legend:
[1] = Binding affinity to (alpha1)2beta1gammadelta nAChR (unknown origin); set-up: species or system Homo sapiens
[2] = target: Neuronal acetylcholine receptor subunit alpha-7 (Homo sapiens) (UniProt P36544); assay: Agonist activity at human alpha7 nAChR expressed in Xenopus laevis oocytes at 10 uM incubated for 12 secs followed by compound washout for 181 secs by Two-electrode voltage clamp assay; format: cell-based
Chain of Neuronal acetylcholine receptor subunit alpha-7 (Homo sapiens) (P36544 whole entry, the tested form may be a part): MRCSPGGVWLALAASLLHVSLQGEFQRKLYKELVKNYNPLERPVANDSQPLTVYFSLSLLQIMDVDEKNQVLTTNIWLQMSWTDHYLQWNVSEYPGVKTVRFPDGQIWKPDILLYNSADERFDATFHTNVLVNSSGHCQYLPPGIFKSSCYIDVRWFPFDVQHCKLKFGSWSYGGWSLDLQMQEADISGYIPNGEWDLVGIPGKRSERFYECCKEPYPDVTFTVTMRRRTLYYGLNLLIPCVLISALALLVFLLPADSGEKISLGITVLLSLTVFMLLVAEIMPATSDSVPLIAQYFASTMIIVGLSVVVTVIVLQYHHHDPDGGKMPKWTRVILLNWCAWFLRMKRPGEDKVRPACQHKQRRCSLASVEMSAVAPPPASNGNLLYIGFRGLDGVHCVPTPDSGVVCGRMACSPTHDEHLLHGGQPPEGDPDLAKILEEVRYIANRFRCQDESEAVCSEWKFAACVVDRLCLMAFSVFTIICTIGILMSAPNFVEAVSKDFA
Summary of the method: (§1)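 Stage V oocytes, defolliculated with collagenase, injected with 5–20 ng subunit cRNA and recorded 1–7 days later. Two-electrode clamp at −60 mV in Ringer's with 1 µM atropine, pH 7.2. Perfusion 2 ml/min for α7, 4 ml/min for the others. Test applications were bracketed by ACh controls (30 µM α1β1εδ, 60 µM α7, 100 µM α3β4, 30 µM α4β2).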

[3] = target: T1, Neuronal acetylcholine receptor; alpha4/beta2 (Rattus norvegicus, UniProt P09483+P12390); assay: Displacement of [3H]nicotine from alpha4beta2 nAChR in Sprague-Dawley rat brain membrane fraction after 2 to 3 hrs by liquid scintillation counting analysis; format: cell membranes
T1 sequence (P09483 whole entry): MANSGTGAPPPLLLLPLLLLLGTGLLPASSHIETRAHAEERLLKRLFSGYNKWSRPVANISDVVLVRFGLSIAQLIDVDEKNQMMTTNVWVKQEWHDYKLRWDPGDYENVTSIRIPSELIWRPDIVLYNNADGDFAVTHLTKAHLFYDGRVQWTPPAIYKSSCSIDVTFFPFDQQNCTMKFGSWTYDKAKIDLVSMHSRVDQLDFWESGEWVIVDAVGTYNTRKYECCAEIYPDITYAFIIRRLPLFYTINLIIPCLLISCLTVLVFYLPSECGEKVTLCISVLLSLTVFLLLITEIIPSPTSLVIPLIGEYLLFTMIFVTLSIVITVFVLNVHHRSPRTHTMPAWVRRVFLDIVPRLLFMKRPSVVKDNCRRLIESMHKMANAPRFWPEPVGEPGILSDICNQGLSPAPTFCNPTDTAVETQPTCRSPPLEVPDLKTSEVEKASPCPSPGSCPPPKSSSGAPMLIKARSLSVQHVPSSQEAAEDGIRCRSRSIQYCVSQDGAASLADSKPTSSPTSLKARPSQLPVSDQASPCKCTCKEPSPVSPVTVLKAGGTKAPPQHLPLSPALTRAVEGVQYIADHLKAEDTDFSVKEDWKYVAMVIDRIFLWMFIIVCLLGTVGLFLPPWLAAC
T1 sequence (P12390 whole entry): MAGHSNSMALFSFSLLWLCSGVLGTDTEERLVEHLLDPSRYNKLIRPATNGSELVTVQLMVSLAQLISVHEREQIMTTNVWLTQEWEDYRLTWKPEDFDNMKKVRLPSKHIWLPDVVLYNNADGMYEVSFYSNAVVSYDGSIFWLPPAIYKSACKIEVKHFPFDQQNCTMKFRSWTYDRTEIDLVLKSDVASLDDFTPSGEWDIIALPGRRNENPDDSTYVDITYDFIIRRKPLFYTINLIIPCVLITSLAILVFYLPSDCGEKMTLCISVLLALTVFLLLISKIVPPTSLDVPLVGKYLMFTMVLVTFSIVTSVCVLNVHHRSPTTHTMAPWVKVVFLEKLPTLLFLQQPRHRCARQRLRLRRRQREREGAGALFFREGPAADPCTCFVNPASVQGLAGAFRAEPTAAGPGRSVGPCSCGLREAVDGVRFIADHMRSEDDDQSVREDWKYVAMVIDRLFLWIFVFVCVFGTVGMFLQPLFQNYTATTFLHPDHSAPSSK

[4] = target: T2, Neuronal acetylcholine receptor subunit alpha-7 (Rattus norvegicus, UniProt Q05941); assay: Displacement of [3H]methyllycaconitine from alpha7 nAChR in Sprague-Dawley rat forebrain P2 fraction after 90 mins by liquid scintillation counting analysis
T2 sequence (Q05941 whole entry): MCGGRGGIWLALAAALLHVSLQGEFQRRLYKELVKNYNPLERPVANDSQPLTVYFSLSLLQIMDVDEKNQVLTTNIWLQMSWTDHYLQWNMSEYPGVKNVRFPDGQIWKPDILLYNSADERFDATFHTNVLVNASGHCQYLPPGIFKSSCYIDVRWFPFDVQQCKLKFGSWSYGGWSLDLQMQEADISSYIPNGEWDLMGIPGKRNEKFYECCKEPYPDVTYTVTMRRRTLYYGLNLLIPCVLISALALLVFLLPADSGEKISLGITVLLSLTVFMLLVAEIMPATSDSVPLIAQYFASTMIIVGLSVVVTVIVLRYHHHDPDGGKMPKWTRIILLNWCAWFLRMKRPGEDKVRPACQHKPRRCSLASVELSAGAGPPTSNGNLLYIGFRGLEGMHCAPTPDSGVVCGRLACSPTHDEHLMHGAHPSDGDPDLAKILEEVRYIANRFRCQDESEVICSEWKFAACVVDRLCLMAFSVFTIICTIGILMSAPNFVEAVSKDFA

[5] = target: T3, Neuronal acetylcholine receptor; alpha4/beta2 (Homo sapiens, UniProt P17787+P43681); assay: Displacement of [3H]nicotine from alpha4beta2 nAChR expressed in human SH-EP1 clonal cell membranes after 2 to 3 hrs by liquid scintillation counting analysis
T3 sequence (P17787 whole entry): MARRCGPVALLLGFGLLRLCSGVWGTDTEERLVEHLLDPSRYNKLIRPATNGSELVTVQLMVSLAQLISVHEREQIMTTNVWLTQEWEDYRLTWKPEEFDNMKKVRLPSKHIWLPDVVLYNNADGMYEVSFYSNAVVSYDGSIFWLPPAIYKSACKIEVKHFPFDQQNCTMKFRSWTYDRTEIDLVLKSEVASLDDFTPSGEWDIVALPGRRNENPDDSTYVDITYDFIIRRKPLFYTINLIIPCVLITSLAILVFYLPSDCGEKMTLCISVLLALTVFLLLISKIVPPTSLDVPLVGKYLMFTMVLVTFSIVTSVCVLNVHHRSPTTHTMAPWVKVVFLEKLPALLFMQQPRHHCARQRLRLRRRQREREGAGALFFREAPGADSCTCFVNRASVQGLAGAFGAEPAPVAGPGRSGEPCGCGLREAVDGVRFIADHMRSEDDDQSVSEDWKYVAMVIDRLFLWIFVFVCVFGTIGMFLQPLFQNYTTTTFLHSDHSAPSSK
T3 sequence (P43681 whole entry): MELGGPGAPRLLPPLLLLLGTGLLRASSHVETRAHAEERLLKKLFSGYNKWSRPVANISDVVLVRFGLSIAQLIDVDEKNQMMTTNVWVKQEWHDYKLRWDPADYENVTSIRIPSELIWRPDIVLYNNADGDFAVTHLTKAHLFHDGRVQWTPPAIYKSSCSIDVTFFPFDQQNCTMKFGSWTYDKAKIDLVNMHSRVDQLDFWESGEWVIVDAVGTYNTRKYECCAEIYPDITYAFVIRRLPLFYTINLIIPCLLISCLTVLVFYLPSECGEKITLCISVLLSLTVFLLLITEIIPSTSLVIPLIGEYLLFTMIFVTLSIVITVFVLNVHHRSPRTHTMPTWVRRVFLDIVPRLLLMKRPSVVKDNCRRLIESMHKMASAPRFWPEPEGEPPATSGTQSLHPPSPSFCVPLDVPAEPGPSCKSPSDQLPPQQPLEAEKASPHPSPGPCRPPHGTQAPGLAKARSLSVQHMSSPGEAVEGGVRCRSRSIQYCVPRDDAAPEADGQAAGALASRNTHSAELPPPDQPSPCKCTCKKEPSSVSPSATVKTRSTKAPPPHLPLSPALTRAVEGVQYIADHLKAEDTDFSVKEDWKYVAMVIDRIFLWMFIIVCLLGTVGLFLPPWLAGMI

[6] = target: T4, Nicotinic acetylcholine receptor alpha1/beta1/epsilon/delta (Mus musculus) (UniProt P04756+P09690+P02716+P20782); assay: Agonist activity at mouse alpha1beta1epsilondelta nAChR expressed in Xenopus laevis oocytes at 10 uM incubated for 8 secs followed by compound washout for 241 secs by Two-electrode voltage clamp assay; format: cell-based; summary of the method: as §1
[7] = target: T5, Neuronal acetylcholine receptor; alpha3/beta4 (Homo sapiens) (UniProt P30926+P32297); assay: Agonist activity at human alpha3beta4 nAChR expressed in Xenopus laevis oocytes at 10 uM incubated for 8 secs followed by compound washout for 241 secs by Two-electrode voltage clamp assay; format: cell-based; summary of the method: as §1
[8] = target: T2, Neuronal acetylcholine receptor subunit alpha-7; assay: Displacement of [3H]methyllycaconitine from alpha7 nAChR in Sprague-Dawley rat brain membrane fraction after 2 hrs by liquid scintillation counting analysis; format: cell membranes
Summary of the method: (§2)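 Competition binding on rat forebrain P2 membranes (60–70 µg protein) with [3H]MLA across 6–9 test concentrations. Incubation 120 min at 22 °C; 1 µM MLA defined non-specific binding. Samples filtered on PEI-presoaked glass fibre, scintillation-counted; duplicate to quadruplicate, 2–10 independent experiments.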

[9] = target: T1, Neuronal acetylcholine receptor; alpha4/beta2; assay: Displacement of [3H]epibatidine from alpha4beta2 nAChR in Sprague-Dawley rat forebrain P2 fraction after 90 mins by liquid scintillation counting analysis
Summary of the method: (§3)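 Rat forebrain P2 membranes (60 µg protein) in HSS buffer with 0.5 nM (±)-[3H]epibatidine and 6–9 test concentrations. Incubated 90 min at 22 °C; non-specific binding defined with 300 µM (−)-nicotine. Filtered through PEI-presoaked glass fibre filters and counted by liquid scintillation. Run in duplicate to quadruplicate, with 2–10 independent experiments.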

[10] = Displacement of [3H]epibatidine from alpha3beta4 nAChR in calf adrenal membranes fraction after 90 mins by liquid scintillation counting analysis; format: cell membranes, Bos taurus
Summary of the method: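 Calf adrenal membranes (60–70 µg) in HSS buffer with 0.5 nM (±)-[3H]epibatidine, 6–9 test concentrations, 90 min at 22 °C. Non-specific binding with 300 µM (−)-nicotine. PEI-presoaked glass fibre filtration, liquid scintillation read-out; duplicate to quadruplicate, 2–10 independent experiments.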

[11] = target: T3, Neuronal acetylcholine receptor; alpha4/beta2; assay: Agonist activity at human alpha4beta2 nAChR expressed in Xenopus laevis oocytes at 10 uM incubated for 8 secs followed by compound washout for 241 secs by Two-electrode voltage clamp assay; format: cell-based; summary of the method: as §1
[12] = Displacement of [3H]epibatidine from (alpha1)2beta1gammadelta nAChR in Torpedo californica electroplax after 90 mins by liquid scintillation counting analysis; set-up: species or system Tetronarce californica
Summary of the method: (§4)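 Torpedo californica electroplax membranes (60–70 µg) incubated with (±)-[3H]epibatidine and 6–9 test concentrations in HSS buffer, 90 min at 22 °C. 300 µM (−)-nicotine defined non-specific binding. PEI-presoaked glass fibre filtration, scintillation counting; duplicate to quadruplicate, 2–10 independent experiments.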

[13] = target: T1, Neuronal acetylcholine receptor; alpha4/beta2; assay: Displacement of [3H]-epibatidine from rat forebrain alpha4beta2 nAChR; summary of the method: as §3
[14] = target: T2, Neuronal acetylcholine receptor subunit alpha-7; assay: Displacement of [3H]methyllycaconitine from rat forebrain alpha7 nAChR; summary of the method: as §2
[15] = Binding affinity to (alpha1)2beta1gammadelta nAChR in Torpedo californica electroplax by radioligand displacement assay; set-up: species or system Tetronarce californica; summary of the method: as §4
[16] = target: T4, Nicotinic acetylcholine receptor alpha1/beta1/epsilon/delta (Mus musculus); assay: Antagonist activity at mouse alpha1beta1epsilondelta nAChR expressed in Xenopus laevis oocytes assessed as inhibition of acetylcholine-induced effect at 10 uM incubated for 8 secs followed by compound washout for 241 secs by Two-electrode voltage clamp assay; format: cell-based
Summary of the method: (§5)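 Oocytes clamped at −60 mV, perfused with Ringer's plus 1 µM atropine, pH 7.2. After two control ACh applications, the compound was co-applied with control ACh (60 µM for α7, 30 µM for α1β1εδ), followed by one further ACh control to gauge rundown. α7 used 2 ml/min perfusion; muscle subtype used 4 ml/min.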

[17] = target: Neuronal acetylcholine receptor subunit alpha-7 (Homo sapiens) (UniProt P36544); assay: Antagonist activity at human alpha7 nAChR expressed in Xenopus laevis oocytes assessed as inhibition of acetylcholine-induced effect at 10 uM incubated for 12 secs followed by compound washout for 181 secs by Two-electrode voltage clamp assay; format: cell-based; summary of the method: as §5
[18] = target: Neuronal acetylcholine receptor subunit alpha-7 (Homo sapiens) (UniProt P36544); assay: Partial agonist activity at human alpha7 nAChR expressed in Xenopus laevis oocytes at 10 uM incubated for 12 secs followed by compound washout for 181 secs by Two-electrode voltage clamp assay; format: cell-based
Summary of the method: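 α7-expressing oocytes injected with 50 nl of 5–20 ng cRNA and recorded 1–7 days later. Clamped at −60 mV and perfused at 2 ml/min with Ringer's solution (pH 7.2, 1 µM atropine). Two 60 µM ACh control applications, then a compound application, then a follow-up ACh control. Applications lasted 12 s with a 181 s washout.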

[19] = target: T5, Neuronal acetylcholine receptor; alpha3/beta4 (Homo sapiens); assay: Antagonist activity at human alpha3beta4 nAChR expressed in Xenopus laevis oocytes assessed as inhibition of acetylcholine-induced effect at 10 uM incubated for 8 secs followed by compound washout for 241 secs by Two-electrode voltage clamp assay; format: cell-based
Summary of the method: (§6)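 Oocytes injected with 50 nl of 5–20 ng subunit cRNA and recorded 1–7 days later. Two-electrode voltage clamp at −60 mV, with perfusion at 4 ml/min in Ringer's solution (pH 7.2, 1 µM atropine). Each recording ran two ACh controls, then compound co-applied with ACh, then a follow-up ACh control. Applications lasted 8 s with a 241 s washout. Control ACh was 100 µM for α3β4 and 30 µM for α4β2.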

[20] = target: T5, Neuronal acetylcholine receptor; alpha3/beta4 (Homo sapiens); assay: Partial agonist activity at human alpha3beta4 nAChR expressed in Xenopus laevis oocytes at 10 uM incubated for 8 secs followed by compound washout for 241 secs by Two-electrode voltage clamp assay; format: cell-based
Summary of the method: (§7)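 Oocytes injected with 50 nl of 5–20 ng subunit cRNA and recorded 1–7 days later. Two-electrode voltage clamp at −60 mV, with perfusion at 4 ml/min in Ringer's solution (pH 7.2, 1 µM atropine). Two initial ACh control applications, then a compound application, then a follow-up ACh control. Applications lasted 8 s with a 241 s washout. Control ACh was 100 µM for α3β4 and 30 µM for α4β2.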

[21] = target: T3, Neuronal acetylcholine receptor; alpha4/beta2; assay: Antagonist activity at human alpha4beta2 nAChR expressed in Xenopus laevis oocytes assessed as inhibition of acetylcholine-induced effect at 10 uM incubated for 8 secs followed by compound washout for 241 secs by Two-electrode voltage clamp assay; format: cell-based; summary of the method: as §6
[22] = target: T3, Neuronal acetylcholine receptor; alpha4/beta2; assay: Partial agonist activity at human alpha4beta2 nAChR expressed in Xenopus laevis oocytes at 10 uM incubated for 8 secs followed by compound washout for 241 secs by Two-electrode voltage clamp assay; format: cell-based; summary of the method: as §7
[23] = target: T3, Neuronal acetylcholine receptor; alpha4/beta2; assay: Agonist activity at human alpha4beta2 nAChR expressed in Xenopus laevis oocytes at 1 uM incubated for 8 secs followed by compound washout for 241 secs by Two-electrode voltage clamp assay; format: cell-based; summary of the method: as §1
[24] = target: Neuronal acetylcholine receptor subunit alpha-7 (Homo sapiens) (UniProt P36544); assay: Agonist activity at human alpha7 nAChR expressed in Xenopus laevis oocytes at 1 uM incubated for 12 secs followed by compound washout for 181 secs by Two-electrode voltage clamp assay; format: cell-based; summary of the method: as §1
[25] = target: T4, Nicotinic acetylcholine receptor alpha1/beta1/epsilon/delta (Mus musculus); assay: Agonist activity at mouse alpha1beta1epsilondelta nAChR expressed in Xenopus laevis oocytes at 1 uM incubated for 8 secs followed by compound washout for 241 secs by Two-electrode voltage clamp assay; format: cell-based; summary of the method: as §1
[26] = target: T5, Neuronal acetylcholine receptor; alpha3/beta4 (Homo sapiens); assay: Agonist activity at human alpha3beta4 nAChR expressed in Xenopus laevis oocytes at 1 uM incubated for 8 secs followed by compound washout for 241 secs by Two-electrode voltage clamp assay; format: cell-based; summary of the method: as §1
[27] = Binding affinity to pig adrenal alpha3beta4 nAChR by radioligand displacement assay; set-up: species or system Sus scrofa

SMILES | Activity [2] | Ki [3] [nM] | Ki [4] [nM] | Ki [5] [nM] | Activity [6] | Activity [7] | Ki [8] [nM] | Ki [9] [nM] | Ki [10] [nM] | other results
CN1C[C@@H]2C[C@H](C1)C1CCCC(=O)N1C2 (some centres not stated) | – | – | – | – | – | – | – | – | – | Ki [1]: > 50000 nM
CC(=O)N1C[C@@H]2CNC[C@@H](C2)C1 | Active | 18.7 | 636 | 20.2 | inactive | Active | 3280 | 5.6 | 664 | –
CCCC(=O)N1C[C@@H]2CNC[C@@H](C2)C1 | Active | 8.1 | > 1000 | 2.9 | inactive | Active | 230 | 3.6 | 266 | Activity [11]: Active; Ki [12]: > 5000 nM
O=c1c(-c2cccnc2)ccc2n1C[C@@H]1CNC[C@H]2C1 | – | – | – | – | – | – | – | – | – | Ki [13]: 0.91 nM; Ki [14]: 1100 nM; Ki [15]: > 5000 nM
O=C(CC1CCCC1)N1C[C@@H]2CNC[C@@H](C2)C1 | – | – | – | – | – | inactive | – | 43.5 | – | Activity [16]: Active; Activity [17]: Active
O=C(c1ccc(-c2ccccc2)cc1)N1C[C@@H]2CNC[C@@H](C2)C1 | – | – | – | – | – | – | – | 39.9 | 1090 | Activity [18]: Active; Activity [19]: Active; Activity [20]: Active; Activity [17]: Active; Activity [21]: Active; Activity [22]: Active
C1NCC2CNCC1C2 | Active | – | > 1000 | – | – | Active | – | 600 | > 1000 | Activity [23]: Active; Activity [24]: Active; Ki [12]: > 1000 nM; Activity [25]: Active; Activity [26]: Active
O=c1cccc2n1C[C@@H]1CNC[C@H]2C1 [CYTISINICLINE] | – | – | – | – | – | – | – | – | – | Ki [27]: 19 nM; Ki [14]: 250 nM; Ki [15]: 1300 nM
O=C(C1CCCC1)N1C[C@@H]2CNC[C@@H](C2)C1 | Active | 26.6 | – | 20.2 | inactive | inactive | 211 | 10.8 | – | –
O=C1CCCC2[C@H]3CNC[C@H](C3)CN12 (some centres not stated) | – | – | – | – | – | – | – | – | – | Ki [1]: 19000 nM
